The results in this text go back to ChEMBL document CHEMBL4673221, “Furanoflavones pongapin and lanceolatin B blocks the cell cycle and induce senescence in CYP1A1-overexpressing breast cancer cells” (Bioorg Med Chem, 2018).

Data set [1] has as its target T1, Cytochrome P450 1A1 (Homo sapiens, UniProt P04798).
T1 sequence (P04798 whole entry): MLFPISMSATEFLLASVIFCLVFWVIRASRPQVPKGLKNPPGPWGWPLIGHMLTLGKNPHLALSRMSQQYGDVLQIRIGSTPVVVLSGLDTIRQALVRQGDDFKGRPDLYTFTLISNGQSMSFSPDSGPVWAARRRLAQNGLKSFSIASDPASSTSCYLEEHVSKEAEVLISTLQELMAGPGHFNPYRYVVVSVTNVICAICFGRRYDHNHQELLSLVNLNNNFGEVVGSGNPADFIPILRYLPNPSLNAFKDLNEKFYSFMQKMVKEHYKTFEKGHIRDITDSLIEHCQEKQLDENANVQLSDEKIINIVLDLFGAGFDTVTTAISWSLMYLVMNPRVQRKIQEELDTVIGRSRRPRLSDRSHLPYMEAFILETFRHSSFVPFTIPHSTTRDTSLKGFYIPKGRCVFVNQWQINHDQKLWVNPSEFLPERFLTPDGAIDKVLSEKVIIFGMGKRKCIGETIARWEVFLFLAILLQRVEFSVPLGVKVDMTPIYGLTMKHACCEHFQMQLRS
The experiment in a line: Inhibition of human CYP1A1 expressed in HEK293 cells assessed as reduction in CYP1A1 mediated […] induced-toxicity by measuring EC50 at 3 times of IC50 concentration by MTT assay relative to control. Type of data set: cell-based. Also on record: scale not given: the % may be the effect or the level left. The gist of the method:
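Adherent HEK293 cells transfected with pcDNA3.1/hCYP1A1 were exposed to B[a]P over 0.05–100 µM, with inhibitor at 3x its IC50 from the suspension HEK293-CYP1A1 assay. The EC50 of B[a]P for cell growth inhibition was derived. Cells transfected with empty plasmid were used for comparison. Values are mean and SD of three independent experiments.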
On the technique in general: Tetrazolium dyes change colour on reduction, which living cells bring about.

Data set [2] concerns MCF7. The experiment in a line: Cell cycle arrest in human MCF-7 cells over expressing CYP1A1 assessed as down regulation of CyclinD1 after 24 hrs by western blotting assay. Type of data set: functional, cell-based. The gist of the method:
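Cyclin D1 was detected by Western blot, with β-tubulin as loading control. Untreated cells served as control.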
For orientation: Immunoblotting shows a protein as a band on a membrane.

The target in data set [3] is Cytochrome P450 3A4 (Homo sapiens, UniProt P08684). The experiment in a line: Inhibition of human CYP3A4 expressed in Sacchrosomes using dibenzylfluorescein as substrate by fluorescence based assay. Type of data set: ADME.
Chain of Cytochrome P450 3A4 (P08684 whole entry): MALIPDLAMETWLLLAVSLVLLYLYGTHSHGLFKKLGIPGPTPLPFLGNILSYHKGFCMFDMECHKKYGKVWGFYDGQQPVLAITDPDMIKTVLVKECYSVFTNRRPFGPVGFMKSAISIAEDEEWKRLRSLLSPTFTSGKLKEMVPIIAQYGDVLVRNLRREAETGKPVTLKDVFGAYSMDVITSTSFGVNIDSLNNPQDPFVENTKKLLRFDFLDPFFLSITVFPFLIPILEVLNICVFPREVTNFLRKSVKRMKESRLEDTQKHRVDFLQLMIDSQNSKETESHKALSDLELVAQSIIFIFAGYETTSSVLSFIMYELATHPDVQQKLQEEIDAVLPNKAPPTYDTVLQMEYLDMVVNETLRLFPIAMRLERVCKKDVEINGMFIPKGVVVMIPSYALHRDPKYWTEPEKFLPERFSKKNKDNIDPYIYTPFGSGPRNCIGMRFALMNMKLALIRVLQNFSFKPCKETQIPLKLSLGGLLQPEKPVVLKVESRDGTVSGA
The target in data set [4] is Cytochrome P450 2C9 (Homo sapiens, UniProt P11712). The experiment in a line: Inhibition of human CYP2C9 expressed in Sacchrosomes using 3-cyano-7-ethoxycoumarin as substrate by fluorescence based assay. Type of data set: ADME.
Chain of Cytochrome P450 2C9 (P11712 whole entry): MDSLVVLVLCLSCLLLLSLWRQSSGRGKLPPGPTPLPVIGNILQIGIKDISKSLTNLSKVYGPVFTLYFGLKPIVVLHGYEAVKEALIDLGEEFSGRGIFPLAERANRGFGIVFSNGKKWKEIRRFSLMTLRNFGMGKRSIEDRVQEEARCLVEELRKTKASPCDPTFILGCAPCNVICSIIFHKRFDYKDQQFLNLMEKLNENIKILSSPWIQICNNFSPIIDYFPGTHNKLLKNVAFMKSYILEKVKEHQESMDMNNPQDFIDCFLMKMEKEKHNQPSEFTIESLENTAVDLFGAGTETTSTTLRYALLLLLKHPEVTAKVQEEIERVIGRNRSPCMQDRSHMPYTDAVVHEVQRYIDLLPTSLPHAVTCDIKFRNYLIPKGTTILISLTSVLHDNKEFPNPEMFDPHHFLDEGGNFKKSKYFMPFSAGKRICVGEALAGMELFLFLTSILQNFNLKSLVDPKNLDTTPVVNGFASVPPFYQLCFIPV
The target of data set [5] is T2, Cytochrome P450 2A6 (Homo sapiens, UniProt P11509).
T2 sequence (P11509 whole entry): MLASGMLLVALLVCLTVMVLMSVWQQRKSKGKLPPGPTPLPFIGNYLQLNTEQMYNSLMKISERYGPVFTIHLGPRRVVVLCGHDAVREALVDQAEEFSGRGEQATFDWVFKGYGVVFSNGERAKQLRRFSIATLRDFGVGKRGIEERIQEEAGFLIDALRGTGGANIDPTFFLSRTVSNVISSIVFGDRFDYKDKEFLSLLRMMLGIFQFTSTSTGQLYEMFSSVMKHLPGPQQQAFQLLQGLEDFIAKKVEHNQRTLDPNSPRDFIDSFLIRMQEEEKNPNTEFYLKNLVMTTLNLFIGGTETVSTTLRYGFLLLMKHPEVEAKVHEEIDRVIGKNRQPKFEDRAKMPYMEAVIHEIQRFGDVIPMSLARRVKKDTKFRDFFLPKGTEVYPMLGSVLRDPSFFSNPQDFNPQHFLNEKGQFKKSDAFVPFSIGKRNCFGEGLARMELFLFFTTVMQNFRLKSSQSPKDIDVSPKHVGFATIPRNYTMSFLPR
The experiment in a line: Inhibition of human CYP2A6 expressed in Sacchrosomes by fluorescence based assay. Type of data set: ADME.

In data set [6] the target is T3, Cytochrome P450 1A2 (Homo sapiens, UniProt P05177).
T3 sequence (P05177 whole entry): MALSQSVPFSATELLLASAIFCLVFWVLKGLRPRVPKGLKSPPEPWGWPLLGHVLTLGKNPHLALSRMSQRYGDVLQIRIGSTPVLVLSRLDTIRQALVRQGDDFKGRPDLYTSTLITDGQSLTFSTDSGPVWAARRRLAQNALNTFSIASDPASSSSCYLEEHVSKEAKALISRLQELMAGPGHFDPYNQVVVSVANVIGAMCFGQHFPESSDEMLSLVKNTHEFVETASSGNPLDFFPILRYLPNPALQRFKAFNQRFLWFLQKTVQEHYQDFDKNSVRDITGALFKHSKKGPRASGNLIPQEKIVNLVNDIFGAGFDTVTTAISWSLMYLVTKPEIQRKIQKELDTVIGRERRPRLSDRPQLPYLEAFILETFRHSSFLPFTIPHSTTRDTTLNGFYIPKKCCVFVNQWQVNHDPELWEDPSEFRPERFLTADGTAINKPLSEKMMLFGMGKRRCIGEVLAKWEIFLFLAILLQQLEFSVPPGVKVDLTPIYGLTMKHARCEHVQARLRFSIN
In words: Inhibition of human CYP1A2 expressed in Sacchrosomes using 3-cyano-7-ethoxycoumarin as substrate by fluorescence based assay. Type of data set: ADME.

Data set [7] deals with T4, Cytochrome P450 1B1 (Homo sapiens, UniProt Q16678).
T4 sequence (Q16678 whole entry): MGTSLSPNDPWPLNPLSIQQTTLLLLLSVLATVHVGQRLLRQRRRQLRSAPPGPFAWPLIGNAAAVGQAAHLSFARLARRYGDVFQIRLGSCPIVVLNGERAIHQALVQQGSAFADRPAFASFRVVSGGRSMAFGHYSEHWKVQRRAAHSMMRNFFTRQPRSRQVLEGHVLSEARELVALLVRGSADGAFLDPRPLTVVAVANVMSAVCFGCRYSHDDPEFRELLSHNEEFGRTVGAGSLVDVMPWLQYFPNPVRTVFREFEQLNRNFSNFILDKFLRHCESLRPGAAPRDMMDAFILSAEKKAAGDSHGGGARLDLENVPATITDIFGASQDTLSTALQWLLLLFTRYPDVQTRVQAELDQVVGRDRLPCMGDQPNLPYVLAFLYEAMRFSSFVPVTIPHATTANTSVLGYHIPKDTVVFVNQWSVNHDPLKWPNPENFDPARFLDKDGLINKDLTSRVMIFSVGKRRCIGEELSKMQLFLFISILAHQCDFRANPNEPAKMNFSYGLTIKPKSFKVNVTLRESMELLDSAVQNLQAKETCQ
In words: Inhibition of human CYP1B1 expressed in human HEK293 cells using 7-ethoxyresorufin as substrate preincubated for 30 mins followed by substrate additon and measured after 60 mins by fluorescence based assay. Type of data set: ADME, cell-based. The gist of the method:
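The assay used live recombinant human HEK293 cells grown in suspension, each cell line expressing a single CYP (CYP1A1 or CYP1B1). Percent inhibition was read at 10 μM, and IC50 values were determined. Values are mean ± SD of three independent experiments. Alpha-naphthoflavone served as the reference inhibitor.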

Data set [8] has as its target T1, Cytochrome P450 1A1. In words: Inhibition of human CYP1A1 expressed in sacchrosomes using 7-ethoxyresorufin as substrate by fluorescence based assay. In short, it runs like this:
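Enzymes were microsomal preparations isolated from recombinant baker's yeast (Sacchrosomes). Compounds were screened at 10 μM for percent inhibition, and IC50 values were also determined. Values are mean ± SD of three independent experiments. Alpha-naphthoflavone served as the positive control.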

The source made the active and inactive calls. The calls are words filed in the database; no cut-off is given here.

Usually IC50 stands for the concentration that gives 50% inhibition. For the compound `O=c1cc(-c2ccccc2)oc2c1ccc1occc12` [LANCEOLATIN B], the Activity in data set [1] worked out at 100%. The result in data set [2] was Active. Also, the IC50 in data set [3] is above 20 µM; in data set [4], above 20 µM; in data set [5], above 20 µM; in data set [6], 0.187 µM; in data set [7], 0.39 µM; in data set [8], 0.076 µM.

For `COc1c(-c2ccc3c(c2)OCO3)oc2c(ccc3occc32)c1=O` [PONGAPIN], the Activity in data set [1] turned out to be 100%. Besides, the outcome in data set [2] was Active. Moreover, the IC50 in data set [3] was above 20 µM; in data set [4], above 20 µM; in data set [5], above 20 µM; in data set [6], 2.5 µM; in data set [7] it was 1.06 µM; in data set [8], 0.071 µM.
